Experimental data published in ChEMBL document CHEMBL3608271, “New phenolic compounds from the seeds of Nigella glandulifera and their inhibitory activities against human cancer cells” (Bioorg Med Chem Lett, 2015).

Legend:
Type in all cases: functional, cell-based
[1] = Cytotoxicity against human Bel7402 cells after 72 hrs by MTT assay; conditions: Bel-7402, 72 h
Summary of the method: (§1)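 Cells seeded in 96-well plates and grown 24 h at 37 °C, 5% CO2, then exposed to test compound at five concentrations for 72 h. MTT (0.5 mg/mL in PBS) added, 4 h at 37 °C. Medium replaced with DMSO, shaken 3 min to dissolve formazan, optical density read at 544 nm. 5-Fluorouracil as positive control.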

HepG2 = test: Cytotoxicity against human HepG2 cells after 72 hrs by MTT assay; conditions: HepG2, 72 h; summary of the method: as §1
[2] = Cytotoxicity against human HCT8 cells after 72 hrs by MTT assay; conditions: HCT-8, 72 h; summary of the method: as §1
A549 = test: Cytotoxicity against human A549 cells after 72 hrs by MTT assay; conditions: A549, 72 h; summary of the method: as §1

| SMILES | IC50 [1] | IC50 (HepG2) | IC50 [2] | IC50 (A549) |
| --- | --- | --- | --- | --- |
| CC(C)(O)CCc1c(O)cc(CO)cc1O | > 40 µM | 17.8 µM | > 40 µM | > 40 µM |
| CC(C)=CCc1c(O)cc(CO)cc1O | 7.69 µM | 15.8 µM | 11.4 µM | 20.1 µM |
| CC1(C)C=Cc2c(O)cc(CO)cc2O1 | > 40 µM | 17.3 µM | > 40 µM | 36.3 µM |
| CC1(C)C=Cc2c(cc3c(c2O)C(=O)OC3)O1 | > 40 µM | 37 µM | 24.1 µM | > 40 µM |
| O=c1[nH]cc(F)c(=O)[nH]1 [FLUOROURACIL] | 10.1 µM | 16.4 µM | 6.3 µM | 14.2 µM |
